The target in assay [1] is Prostaglandin G/H synthase 1 (Homo sapiens, UniProt P23219). In words: Inhibition of COX1 (unknown origin) using arachidonic acid as substrate incubated for 10 mins by Ellman's reagent based COX-1/COX-2 ELISA assay. (In general: Ellman's reagent forms a yellow product with free thiols.)
A further assay deals with A549. Kind of assay: Antiproliferative activity against human A549 cells incubated for 48 hrs by MTT assay. Particulars: A549, 48 h. The assay is classed as functional, cell-based. Summed up:
(§1)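 MTT assay on F10 (murine melanoma), HeLa, A549, MCF-7 and 293T (human renal epithelium) cells. IC50 given as mean ± SD of three independent experiments.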

A short description of assay [2]: Inhibition of 5-LOX assessed as calcium ionophore A23187-stimulated LTB4 production preincubated for 30 mins followed by calcium ionophore A23187 addition and measured after 30 mins by ELISA. Background: An ELISA detects its analyte on a solid surface through an enzyme-linked reagent.
The next assay relates to HeLa. In words: Antiproliferative activity against human HeLa cells incubated for 48 hrs by MTT assay. The assay is classed as functional, cell-based. The method in brief: as §1
Background: Tetrazolium dyes change colour on reduction, which living cells bring about.

The next assay has as its system HEK-293T. Kind of assay: Antiproliferative activity against human 293T cells incubated for 48 hrs by MTT assay. The assay is classed as cell-based. Summed up:
as §1

The subject of another assay is MCF7. In words: Antiproliferative activity against human MCF7 cells incubated for 48 hrs by MTT assay. The assay is classed as functional, cell-based. Particulars: MCF7, 48 h. The method in brief:
as §1

For a further assay, the species on record is Homo sapiens. In words: Selectivity index, ratio of IC50 for COX1 (unknown origin) to IC50 for COX2 (unknown origin). Summed up:
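Ratio of COX-1 IC50 to COX-2 IC50, from human COX-1 and human COX-2 inhibitor screening assay kits. Each IC50 is the concentration giving 50% enzyme inhibition, taken as the mean of four determinations.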

The target of assay [3] is T1, Prostaglandin G/H synthase 2 (Homo sapiens, UniProt P35354).
T1 sequence (P35354 whole entry): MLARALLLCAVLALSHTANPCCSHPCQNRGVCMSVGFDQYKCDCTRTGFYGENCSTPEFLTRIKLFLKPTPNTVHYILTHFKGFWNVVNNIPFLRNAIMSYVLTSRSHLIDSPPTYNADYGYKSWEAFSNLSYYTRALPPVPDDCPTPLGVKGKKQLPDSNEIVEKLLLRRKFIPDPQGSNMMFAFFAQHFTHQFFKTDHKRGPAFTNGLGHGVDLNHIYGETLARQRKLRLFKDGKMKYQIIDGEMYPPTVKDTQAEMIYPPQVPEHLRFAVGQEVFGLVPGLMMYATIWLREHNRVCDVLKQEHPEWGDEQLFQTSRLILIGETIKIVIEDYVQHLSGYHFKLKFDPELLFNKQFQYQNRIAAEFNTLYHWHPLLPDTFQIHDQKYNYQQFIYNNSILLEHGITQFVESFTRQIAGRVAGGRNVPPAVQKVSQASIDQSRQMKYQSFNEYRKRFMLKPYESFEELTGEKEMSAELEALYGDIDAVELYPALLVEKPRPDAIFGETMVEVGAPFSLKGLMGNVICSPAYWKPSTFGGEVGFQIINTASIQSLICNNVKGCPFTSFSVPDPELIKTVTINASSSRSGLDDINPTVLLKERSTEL
In words: Inhibition of COX2 (unknown origin) using arachidonic acid as substrate incubated for 10 mins by Ellman's reagent based COX-1/COX-2 ELISA assay.

In assay [4] the test system is B16-F10. Kind of assay: Antiproliferative activity against mouse B16F10 cells incubated for 48 hrs by MTT assay. Type of assay: functional, cell-based. Particulars: B16-F10, 48 h. The method in brief:
as §1

Assay [5] concerns B16-F10. Kind of assay: Inhibition of LPS-induced PGE2 production in mouse B16F10 cells at 6.25 uM incubated for 24 hrs by enzyme immunoassay. The assay is classed as functional, cell-based. The method in brief:
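F10 cells treated for 24 h alongside LPS (1 µg/ml), test agent at 6.25 µM. Supernatant collected by centrifugation and PGE2 measured with a PGE2 enzyme immunoassay (ELISA) kit. Mean ± SD of three independent experiments.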

Assay [6] has as its system B16-F10. In words: Antitumor activity against mouse B16F10 cells implanted in nude mouse assessed as decrease in tumor weight at 20 mg/kg, ip administered once per 2 days for 14 days by caliper method relative to control. The assay is classed as functional, organism-based. The method in brief: (§2)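 Nude mice were given 5×10^6 F10 cells subcutaneously in the right flank. At about 100 mm3, 24 mice were randomized into four groups of vehicle or compound. Dosing was intraperitoneal every two days for two weeks. Tumor volume was recorded every other day. Tumors were excised and weighed after the last treatment, and body weight was monitored.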

Assay [7] concerns B16-F10. Kind of assay: Antitumor activity against mouse B16F10 cells implanted in nude mouse assessed as reduction in tumor size at 20 mg/kg, ip administered once per 2 days for 14 days by caliper method. Type of assay: functional. The method in brief:
as §2

Calls of active or inactive are those of the source. The rule behind the calls is not given here. Where only a bound is given, the exact number is not on record here.

Prostaglandin G/H synthase 1, sequence (P23219 whole entry): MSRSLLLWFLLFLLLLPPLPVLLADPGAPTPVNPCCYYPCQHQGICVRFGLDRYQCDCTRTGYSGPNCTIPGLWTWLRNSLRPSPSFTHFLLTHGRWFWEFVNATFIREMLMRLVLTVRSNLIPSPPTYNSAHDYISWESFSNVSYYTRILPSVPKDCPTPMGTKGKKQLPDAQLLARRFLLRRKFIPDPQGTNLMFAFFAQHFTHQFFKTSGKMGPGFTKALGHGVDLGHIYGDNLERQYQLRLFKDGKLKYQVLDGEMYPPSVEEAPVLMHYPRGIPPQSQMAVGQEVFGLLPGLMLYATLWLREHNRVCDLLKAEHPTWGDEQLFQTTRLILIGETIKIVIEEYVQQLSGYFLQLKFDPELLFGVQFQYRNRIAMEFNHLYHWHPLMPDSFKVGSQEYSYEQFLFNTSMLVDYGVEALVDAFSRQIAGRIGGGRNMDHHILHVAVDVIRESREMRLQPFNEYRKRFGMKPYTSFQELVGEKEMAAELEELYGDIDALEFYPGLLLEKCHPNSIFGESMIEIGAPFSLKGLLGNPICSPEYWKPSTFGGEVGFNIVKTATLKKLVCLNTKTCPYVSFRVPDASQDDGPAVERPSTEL

For `NS(=O)(=O)c1ccc(-n2nc(C(=O)N3CCSCC3)cc2-c2ccc(C(F)(F)F)cc2)cc1`, the IC50 stood at 30.8 µM in assay [1]; 10.2 µM in the assay with A549; 0.71 µM in [2]; 9.94 µM in the assay on HeLa; 136 µM in the assay on HEK-293T; 9.25 µM with MCF7. Besides, the results for the IC50 (in assay [3]; with B16-F10 [4]) were 0.19 µM and 8.16 µM, respectively. In addition, the Ratio IC50 in the assay filed under Homo sapiens is 162.

Turning to `NS(=O)(=O)c1ccc(-n2nc(C(=O)OCCCN3CCOCC3)cc2-c2ccc(C(F)(F)F)cc2)cc1`, the IC50 in assay [1] worked out at 28.5 µM; in the assay on A549 it was 15.2 µM; in [2], 0.75 µM; with HeLa, 29.8 µM; in the assay with HEK-293T, 179 µM; in the assay with MCF7, 14.7 µM. The IC50 was 0.21 µM in assay [3] and 14.4 µM in the assay on B16-F10 [4]. For the same molecule, in the assay listed under Homo sapiens, the Ratio IC50 turned out to be 136.

For the molecule `NS(=O)(=O)c1ccc(-n2nc(C(=O)N3CCSCC3)cc2-c2cccc(Cl)c2)cc1`, the IC50 in assay [1] is 29.4 µM; with A549, 15.4 µM; in [2], 0.87 µM; with HeLa, 14.8 µM; in the assay on HEK-293T it was 191 µM; in the assay on MCF7 it was 12.5 µM. Moreover, the IC50 was 0.21 to 0.22 µM in assay [3] and 13.9 µM in the assay on B16-F10 [4]. Also, the Ratio IC50 in the assay listed under Homo sapiens was determined as 140.

Turning to `Cc1ccc(-c2cc(C(F)(F)F)nn2-c2ccc(S(N)(=O)=O)cc2)cc1` [CELECOXIB], the inhibition result in the assay with B16-F10 [5] is “Active”. The outcome with B16-F10 [6] was Active. For the same molecule, the concentration for half-maximal inhibition (IC50) in the assay with A549 came to 11 µM; with HEK-293T, 97.9 µM; in the assay with MCF7, 12.6 µM; in the assay on B16-F10 [4], 13.3 µM. The Activity in the assay with B16-F10 [7] is 978.35 mm3.

`NS(=O)(=O)c1ccc(-n2nc(C(=O)N3CCSCC3)cc2-c2cccc(F)c2)cc1`: the IC50 with A549 was found to be 14.5 µM; in [2], 1.32 µM; in the assay with HeLa, 13.2 µM; in the assay with HEK-293T it was 176 µM; in the assay on MCF7, 14.4 µM; in assay [3], 0.19 µM. The same molecule gave a 50% inhibitory concentration (IC50) in the assay on B16-F10 [4] of 10.3 µM.

For `NS(=O)(=O)c1ccc(-n2nc(C(=O)OCCCN3CCOCC3)cc2-c2ccc(F)cc2)cc1`, the 50% inhibitory concentration (IC50) in the assay on A549 was over 100 µM; in [2], 0.75 µM; with HeLa, over 100 µM; in the assay on HEK-293T, over 300 µM; with MCF7 it was over 100 µM; in [3], 3.57 µM. In the assay with B16-F10 [4], this molecule gave an IC50 of over 100 µM.

`CCOc1ccc(-c2cc(C(=O)N3CCOCC3)nn2-c2ccc(S(N)(=O)=O)cc2)cc1`: the IC50 in the assay with A549 is 41.7 µM; in assay [2], 0.95 µM; in the assay on HeLa, 27.2 µM; in the assay with HEK-293T, 116 µM; with MCF7 it was 15 µM; in assay [3] it was 2.99 µM. The midpoint of inhibition in the assay with B16-F10 [4], the IC50, lay at 18.6 µM.

Broadly, the IC50 is the concentration needed to halve the response being measured.

Source of the values: ChEMBL document CHEMBL4346661, “Design, synthesis and evaluation of novel diaryl-1,5-diazoles derivatives bearing morpholine as potent dual COX-2/5-LOX inhibitors and antitumor agents” (Eur J Med Chem, 2019).
